CCR6 antag = CCR6 receptor antagonists, primary screen, cell-based, CHO-K1, luminescence, beta-arrestin, uHTS. C-C chemokine receptor type 6 (Homo sapiens), P51684. inhibition, % at 20 µM. 0.49% of 340,000 active. CHO-K1 CCR6 PathHunter beta-arrestin, CCL20-stimulated;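 active means compounds whose inhibition of the agonist-driven luminescence signal at 20 µM reaches about 50%, limit read from the data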;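 further: cells stimulated with CCL20 at 14 nM final; plate controls were DMSO with CCL20 for no effect and DMSO without agonist for full effect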
EBI2 antag = EBI2 receptor antagonists, beta-arrestin recruitment, primary screen, cell-based, luminescence, 7a,25-OHC stimulation, uHTS; G-protein coupled receptor 183 (Homo sapiens), P32249; 7a,25-OHC stimulated; inhibition, % at 5 µM; 0.81% of 360,000 active; in the data active means inhibition above about 38%;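 further: enzyme fragment complementation signal reports receptor beta-arrestin coupling in cells; 0% = agonist plus DMSO wells and 100% = wells without agonist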
APJ agonist = agonists of human apelin receptor APJ, primary screen, CHO-K1 cells, PathHunter beta-arrestin, luminescence; activation, % at 20 µM; 0.11% of 330,000 active; AID 2520, 2010; P35414; 0% DMSO wells, 100% apelin;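 active means activation more than six SD over the plate average, tested at 20 µM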;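 further: 0% = DMSO alone and 100% = apelin-13 at 10 nM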
Target sequence (P35414 whole entry, looked up): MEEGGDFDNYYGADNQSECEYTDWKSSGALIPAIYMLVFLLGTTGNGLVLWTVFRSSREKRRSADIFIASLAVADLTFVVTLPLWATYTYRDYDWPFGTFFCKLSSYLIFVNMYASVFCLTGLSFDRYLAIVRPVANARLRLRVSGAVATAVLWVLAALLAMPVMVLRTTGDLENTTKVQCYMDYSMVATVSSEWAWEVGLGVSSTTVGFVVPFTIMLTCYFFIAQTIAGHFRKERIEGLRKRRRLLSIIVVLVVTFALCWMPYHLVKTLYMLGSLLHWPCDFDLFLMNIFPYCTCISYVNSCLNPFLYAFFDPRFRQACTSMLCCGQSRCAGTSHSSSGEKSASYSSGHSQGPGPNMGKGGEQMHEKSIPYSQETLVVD
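Assay system – PathHunter CHO-K1 APJ (AGTRL-1) beta-arrestin reporter cells · Compound – one dose, 20 µM compound, 1% DMSO · Timing – compound 90 min 25 °C, reagent 1 h · Measured by – luminescence from split beta-galactosidase complementation, Galacton Star/Emerald II substrate · Measure – beta-arrestin recruitment to APJ as agonist activity, luminescent signal · Benchmarks – DMSO vs Apelin-13 10 nM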
APJ antag = antagonists of human apelin receptor APJ, primary screen, CHO-K1 cells, beta-arrestin complementation, luminescence; P35414; inhibition, % at 20 µM; 0.32% of 330,000 active; AID 2521, 2010;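 active means inhibition above about 40% at 20 µM, limit read from the data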;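 further: cells challenged with 10 nM apelin-13 agonist together with compound; plate controls were apelin-13 plus DMSO wells for no effect and DMSO wells lacking apelin-13 for full effect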
CXCR6 inh = CXCR6 receptor inhibitors, primary screen, cell-based, beta-arrestin, luminescence, CHO-K1 PathHunter, 1536-well | 0.36% of 360,000 active | inhibition, % at 20 µM | C-X-C chemokine receptor type 6 (Homo sapiens), O00574; in the data active means inhibition above about 34%, passing the limit was not always enough;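 further: antagonist mode with CXCL16 agonist at 10 nM final; 0% = 10 nM CXCL16 with DMSO and 100% = unstimulated wells without agonist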
EBI2 antag conf = EBI2 antagonist hit retest, beta-arrestin, confirmation, cell-based, single concentration, luminescence, 7a,25-OHC stimulation. 29% of 2,400 active. AID 651997, 2013. shares compounds with EBI2 antag. inhibition, % at 5 µM. 7a,25-OHC antagonism;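 active means inhibition of at least 50%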
EBI2 agonist = EBI2 agonist activity of antagonist hits, confirmation, counter-screen for EBI2 antagonist project, cell-based, single concentration, agonist mode, luminescence | AID 652000, 2013 | EBI2-expressing cells, 60 min; 0% vehicle, 100% 7α,25-dihydroxycholesterol control | activation, % at 5 µM | 2,400 tested, under 10 active | shares compounds with EBI2 antag;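 active means activation of at least 50%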
bGal counter = E. coli beta-galactosidase enzyme inhibition, confirmation, counter-screen for EBI2 antagonist project, biochemical, luminescence, single concentration. shares compounds with EBI2 antag. purified beta-galactosidase, luminescent Galacton Star, 15 min. inhibition, % at 5 µM. 1% of 2,400 active;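 active means replicate-average signal at least 3 plate SD below neutral wells, shown as high inhibition, flagging enzyme-inhibiting false positives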;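 further: 0% = DMSO wells with enzyme and 100% = wells lacking enzyme; higher means stronger loss of beta-gal luminescence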
* = called active by the depositor; nt = no result given. Hits are enriched below; roughly 1.5% of the tested compounds scored in any of these assays.

SMILES	CCR6 antag	EBI2 antag	APJ agonist	APJ antag	CXCR6 inh	EBI2 antag conf	EBI2 agonist	bGal counter
Cc1ccc(NC(=O)c2ccc(S(=O)(=O)N3CCCCC3)cc2)cc1	1	45*	-2	4	-1	42	1	-1
O=C(NCc1ccc(Cl)cc1)C1CCC(CNc2c(N3CCCC3)c(=O)c2=O)CC1 (stereo unspecified)	7	12	0	-35	-2	nt	nt	nt
CCn1c(O)c(/C=C2\C=Nc3ccccc32)sc1=Nc1ccccc1	2	53*	2	-1	6	38	0	2
O=C(c1ccc(Cl)cc1)c1oc2ccccc2c1CS(=O)c1ccc(Cl)cc1 (stereo unspecified)	6	52*	-6	14	6	51*	0	3
Cc1ccc(S(=O)(=O)N(CCCc2c(C)nc[nH]c2=O)c2ccccc2)cc1	13	15	nt	nt	-2	nt	nt	nt
Cc1cccc2c1-c1sc(C(=O)N3CCCCC3)cc1CO2	16	78*	-3	8	-12	71*	0	4
CC(C)(C)n1c(O)c2n(c1=O)Cc1ccccc1N=C2c1ccccc1	nt	-1	nt	nt	-4	nt	nt	nt
COc1ccc(OCC(=O)Nc2ccc(S(=O)(=O)N3CCOCC3)cc2)cc1	2	-7	-1	-4	4	nt	nt	nt
CCOC(=O)C1CCCN(C2=NC(=O)/C(=C/c3ccc(O)c(OCC)c3)S2)C1 (stereo unspecified)	13	2	-2	16	12	nt	nt	nt
COc1ccc(Nc2ccc(Nc3ccc(OC)cc3)nn2)cc1	13	69*	5	6	-6	31	1	-10
COc1ccc(CC(N)c2csc(NC(=O)c3cc(C(C)(C)C)oc3C)n2)cc1 (stereo unspecified)	nt	3	nt	nt	-9	nt	nt	nt
CCOc1ccc(S(=O)(=O)c2c(C(=O)c3ccc(C)cc3)cnc3cc4c(cc23)OCCO4)cc1	4	47*	-5	-3	10	14	1	8
O=C(CC1C(=O)NCCN1Cc1ccccc1)NC1CCCCC1 (stereo unspecified)	nt	1	nt	nt	14	nt	nt	nt
CCCCOC(=O)c1ccc(NC(=O)CSC2=Nc3ccccc3C3CC=NN23)cc1 (stereo unspecified)	15	59*	-2	-5	12	16	0	9
Cc1nc2ccccc2nc(C)c1=NOCc1ccccc1Cl	18	13	3	8	2	nt	nt	nt
COCc1cccc(-c2csc(C(C)(NC(C)=O)c3ccc(OC)cc3)n2)c1 (stereo unspecified)	nt	0	nt	nt	6	nt	nt	nt
COc1cc(/C=C2/C(=O)NN(c3ccc(Cl)cc3)C2=O)cc(Br)c1O	25	-9	-6	24	26	nt	nt	nt
COc1ccc(CN2CCN(C(=O)c3ccc(S(=O)(=O)N4CCCCCC4)cc3)CC2)cc1	-7	-1	2	-18	1	nt	nt	nt
Nc1nc(CSc2ccc(Cl)cc2)nc(N2CCCCC2)n1	0	44*	-7	-31	-7	6	2	3
CCc1ccc(N2CC(C(=O)Nc3ccc(S(=O)(=O)NCC4CCCO4)cc3)CC2=O)cc1 (stereo unspecified)	0	60*	-2	7	5	64*	-2	-17
CCc1ccc(OCCNC(=O)c2ccc(S(=O)(=O)N(C)C)cc2)cc1	-1	64*	-4	1	-6	41	-1	-9
COCCNc1nc(NCCOc2ccccc2)c2sc(-c3ccccc3)cc2n1	nt	47*	nt	nt	9	45	0	6
Cc1cc(C)c(S(=O)(=O)Nc2ccccc2-c2ccccc2)c(C)c1	29	57*	-2	-7	-1	28	0	7
O=C(c1cc2cc(Cl)ccc2[nH]1)N1CCN(c2ccc(F)cc2)CC1	-7	84*	1	-14	-2	75*	-1	-12
COc1ccc(C2=CC(=O)C[C@H](c3ccc(Cl)cc3)C2)cn1	15	50*	-2	11	2	40	0	-13
SMILES	CCR6 antag	EBI2 antag	APJ agonist	APJ antag	CXCR6 inh	EBI2 antag conf	EBI2 agonist	bGal counter
COc1ccc(OCCNC(=O)c2cccc(Oc3ccc(C(F)(F)F)cc3[N+](=O)[O-])c2)cc1	19	43*	0	7	4	17	-2	-14
C=CCNc1nc(NCCOc2ccccc2Cl)c2sc(-c3ccccc3)cc2n1	nt	42*	nt	nt	12	31	-2	-7
C#CCNC(=O)C[C@@H]1C[C@@]2(C(=O)OC)CC(C)(C)CC=C2N(Cc2ccccc2)C1=O	nt	-3	nt	nt	nt	nt	nt	nt
CN(C)c1ccc(NC(=O)CN2CCN(S(=O)(=O)c3cc(Cl)ccc3Cl)CC2)cc1	-3	64*	-3	9	5	41	-1	-12
CC(CNC(=O)CC(C)(C)C)NC(=O)CC(C)(C)C (stereo unspecified)	7	-8	-3	5	9	nt	nt	nt
S=c1[nH]nc(-c2cc(-c3ccccc3)n[nH]2)n1/N=C/c1ccccc1	16	51*	2	20	0	50	1	9
Oc1[nH]c2ccccc2c1N=NC(=S)NCC1CCCO1 (stereo unspecified)	23	3	-2	35	6	nt	nt	nt
O=C(/C=C/c1ccc(Cl)cc1)N1CCN(CCN2C(=O)c3cccc4cccc(c34)C2=O)CC1	19	97*	nt	nt	0	81*	-1	-12
Cc1cccc(OCC(=O)Nc2ccccc2N2CCCCC2)c1	27	53*	-3	10	3	14	-1	-9
Cc1cccc(C)c1NCc1n[nH]c(=S)n1-c1ccccc1	-18	-10	-4	-9	-2	nt	nt	nt
CCN(CC)S(=O)(=O)c1cccc(-c2nnc(SCCOc3ccccc3)o2)c1	13	34	-7	10	10	nt	nt	nt
O=C(Nc1ccc(Cl)cc1)C1CCCN(c2ncnc3c2nc2n3CCCCC2)C1 (stereo unspecified)	11	14	-1	16	-1	nt	nt	nt
CCN(CC(=O)NCc1ccc(F)cc1)C(=O)/C=C/c1ccc(OC)cc1	1	62*	2	12	2	57*	0	8
CCCCCCCCCC1NC(C(=O)O)Cc2c1[nH]c1ccccc21 (stereo unspecified)	nt	-4	nt	nt	0	nt	nt	nt
COc1ccc(CC(=O)N2CCC(c3ccccc3)C2)cc1 (stereo unspecified)	4	48*	-3	-3	-7	43	0	6
COc1ccccc1/C=C/C(=O)N1CCN(S(=O)(=O)c2cc(C)ccc2C)CC1	7	85*	-5	9	1	76*	-1	-20

Compound activity as filed in PubChem BioAssay.
